Active and inactive are the calls of the source. No cut-off for these calls is given here.
How the values were obtained:
[1] = tested on: Respiratory syncytial virus; experiment: Antiviral activity against Respiratory syncytial virus Long infected in human HeLa cells assessed as inhibition of virus-induced cytopathicity; format: functional, organism-based
[2] = tested on: Cytomegalovirus; experiment: Antiviral activity against Cytomegalovirus assessed as inhibition of virus-induced cytopathicity by cell based assay; format: functional, organism-based; settings: Human betaherpesvirus 5
[3] = Cytotoxicity against MDCK cells; format: cell-based, Canis lupus familiaris; settings: dog
Outline: (§1)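 MDCK, HEL and HeLa cultures run alongside the cytopathicity assays received graded compound levels up to 100 μM. Toxicity was scored as the minimum cytotoxic concentration, the lowest level causing a microscopically detectable change in cell morphology.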

[4] = tested on: Hepatitis C virus; experiment: Antiviral activity against HCV infected in human HuH5.2 cells carrying subgenomic HCV replicon assessed as inhibition of replicon replication by luciferase reporter gene assay; format: functional, organism-based, Hepacivirus hominis; settings: Huh-5-2
Outline: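 Huh 5-2 cells are Huh 7 cells carrying the subgenomic replicon I389luc-ubi-neo/NS3-3′/5.1. They were maintained in DMEM with 10% heat-inactivated FCS, non-essential amino acids, penicillin/streptomycin and 250 μg/mL G418. Cells were seeded at 5 × 10^3 cells/well in medium without G418 and exposed to compound.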

[5] = tested on: Feline coronavirus; experiment: Antiviral activity against Feline coronavirus assessed as inhibition of virus-induced cytopathicity by cell based assay; format: functional, organism-based; settings: Alphacoronavirus 1
[6] = tested on: Coxsackievirus B4; experiment: Antiviral activity against Coxsackievirus B4 assessed as inhibition of virus-induced cytopathicity by cell based assay; format: functional, organism-based; settings: Enterovirus B
[7] = tested on: Human immunodeficiency virus 1; experiment: Antiviral activity against HIV1 3B infected in human CEM cells assessed as inhibition of syncytia formation after 4 days; format: functional, organism-based; settings: Human immunodeficiency virus 1, 3B, CCRF-CEM, 96 h
Outline: (§2)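 Human CEM cells (~3 × 10^5 cells/mL) were infected with ~100 CCID50/mL of HIV-1(IIIB) or HIV-2(ROD) and seeded with compound dilutions. After 4 days at 37 °C, syncytia formation was scored microscopically.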

[8] = tested on: Human immunodeficiency virus 2; experiment: Antiviral activity against HIV2 ROD infected in human CEM cells assessed as inhibition of syncytia formation after 4 days; format: functional, organism-based; settings: Human immunodeficiency virus 2, ISOLATE ROD, CCRF-CEM, 96 h; outline: as §2
[9] = tested on: Human alphaherpesvirus 1; experiment: Antiviral activity against thymidine kinase deficient ACV resistant Herpes simplex virus 1 KOS assessed as inhibition of virus-induced cytopathicity by cell based assay; format: functional, organism-based; settings: Human alphaherpesvirus 1, KOS
[10] = tested on: Mammalian orthoreovirus 1; experiment: Antiviral activity against Reovirus 1 assessed as inhibition of virus-induced cytopathicity by cell based assay; format: functional, organism-based
[11] = tested on: Influenza A virus; experiment: Antiviral activity against Influenza A virus H3N2 infected in MDCK cells assessed as inhibition of virus-induced cytopathicity; format: functional, organism-based
[12] = tested on: Human alphaherpesvirus 2; experiment: Antiviral activity against Herpes simplex virus 2 assessed as inhibition of virus-induced cytopathicity by cell based assay; format: functional, organism-based
[13] = tested on: Vesicular stomatitis virus; experiment: Antiviral activity against Vesicular stomatitis virus infected in human HeLa cells assessed as inhibition of virus-induced cytopathicity; format: functional, organism-based
[14] = tested on: Human alphaherpesvirus 1; experiment: Antiviral activity against Herpes simplex virus 1 KOS assessed as inhibition of virus-induced cytopathicity by cell based assay; format: functional, organism-based; settings: Human alphaherpesvirus 1, KOS
[15] = tested on: Felid alphaherpesvirus 1; experiment: Antiviral activity against Feline herpes virus assessed as inhibition of virus-induced cytopathicity by cell based assay; format: functional, organism-based
[16] = Cytotoxicity against human HEL cells; format: cell-based; outline: as §1
[17] = Cytotoxicity against human HuH5.2 cells; format: cell-based, Huh-5-2
[18] = tested on: Influenza B virus; experiment: Antiviral activity against Influenza B virus infected in MDCK cells assessed as inhibition of virus-induced cytopathicity; format: functional, organism-based
[19] = tested on: Sindbis virus; experiment: Antiviral activity against Sindbis virus assessed as inhibition of virus-induced cytopathicity by cell based assay; format: functional, organism-based
[20] = Cytotoxicity against human HeLa cells; format: cell-based; outline: as §1
[21] = tested on: Human respirovirus 3; experiment: Antiviral activity against Parainfluenza 3 virus assessed as inhibition of virus-induced cytopathicity by cell based assay; format: functional, organism-based
[22] = tested on: Vaccinia virus; experiment: Antiviral activity against Vaccinia virus lederle infected in human HEL cells assessed as inhibition of virus-induced cytopathicity; format: functional, organism-based; settings: Orthopoxvirus vaccinia
[23] = tested on: Vaccinia virus; experiment: Ratio of compound EC50 over ribavirin EC50 for Vaccinia virus lederle; format: functional, Orthopoxvirus vaccinia
[24] = tested on: Punta Toro virus; experiment: Ratio of compound EC50 over ribavirin antiviral EC50 for Punta Toro virus; format: functional
[25] = tested on: Punta Toro virus; experiment: Antiviral activity against Punta Toro virus infected in african green monkey Vero cells assessed as inhibition of virus-induced cytopathicity; format: functional, organism-based
[26] = tested on: Punta Toro virus; experiment: Antiviral activity against Punta Toro virus infected in african green monkey Vero cells assessed as inhibition of virus-induced cytopathicity at 100 uM; format: functional, organism-based
Outline: (§3)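 Confluent monolayers (Vero for Punta Toro, HeLa for RSV strain Long) were infected with 100 CCID50 of virus. After 1–2 h adsorption, residual virus was removed and cells were incubated with the compound, 100 μM being the highest level tested. Cytopathicity was scored when untreated infected controls reached full cytopathic effect.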

[27] = tested on: Respiratory syncytial virus; experiment: Antiviral activity against Respiratory syncytial virus Long infected in human HeLa cells assessed as inhibition of virus-induced cytopathicity at 100 uM; format: functional, organism-based; outline: as §3
[28] = tested on: Influenza A virus; experiment: Antiviral activity against Influenza A virus H3N2 infected in MDCK cells assessed as inhibition of virus-induced cytopathicity at 100 uM; format: functional, organism-based
[29] = tested on: Vesicular stomatitis virus; experiment: Antiviral activity against Vesicular stomatitis virus infected in human HeLa cells assessed as inhibition of virus-induced cytopathicity at 100 uM; format: functional, organism-based
[30] = tested on: Influenza B virus; experiment: Antiviral activity against Influenza B virus infected in MDCK cells assessed as inhibition of virus-induced cytopathicity at 100 uM; format: functional, organism-based
[31] = tested on: Vaccinia virus; experiment: Antiviral activity against Vaccinia virus lederle infected in human HEL cells assessed as inhibition of virus-induced cytopathicity at 100 uM; format: functional, organism-based; settings: Orthopoxvirus vaccinia

Q: For `C[C@H](NP(=O)(OC[C@H]1O[C@@H](n2cnc(C(N)=O)n2)[C@H](O)[C@@H]1O)Oc1cccc2ccccc12)C(=O)OCc1ccccc1` (stereo not given in full), which EC50 [1] is on record?
A: The EC50 was 45 µM.

Q: And the EC50 [2]?
A: Its EC50 is over 100 µM.

Q: And the MCC [3]?
A: Its MCC is over 100 µM.

Q: And the EC50 [4]?
A: Its EC50 is 68 µM.

Q: What about the EC50 [5] of the same molecule?
A: The EC50 was over 100 µM.

Q: And the EC50 [6]?
A: Its EC50 is over 100 µM.

Q: And the EC50 [7]?
A: The EC50 was over 100 µM.

Q: And the EC50 [8]?
A: The EC50 was over 100 µM.

Q: What about the EC50 [9] of the same molecule?
A: Its EC50 is over 100 µM.

Q: What about the EC50 [10] of the same molecule?
A: Its EC50 is over 100 µM.

Q: What about the EC50 [11] of the same molecule?
A: Its EC50 is 18 µM.

Q: And the EC50 [12]?
A: The EC50 was over 100 µM.

Q: And the EC50 [13]?
A: Its EC50 is 20 µM.

Q: And the EC50 [14]?
A: The EC50 was over 100 µM.

Q: And the EC50 [15]?
A: The EC50 was over 100 µM.

Q: And the MCC [16]?
A: Its MCC is over 100 µM.

Q: What about the MCC [17] of the same molecule?
A: Its MCC is over 100 µM.

Q: And the EC50 [18]?
A: Its EC50 is 14 µM.

Q: What about the EC50 [19] of the same molecule?
A: The EC50 was over 100 µM.

Q: And the MCC [20]?
A: Its MCC is over 100 µM.

Q: And the EC50 [21]?
A: Its EC50 is over 100 µM.

Q: And the EC50 [22]?
A: The EC50 was 100 µM.

Q: With `NC(=O)c1ncn([C@@H]2O[C@H](COP(=O)(NCC(=O)OCc3ccccc3)Oc3cccc4ccccc34)[C@@H](O)[C@H]2O)n1` (stereo not given in full) as the molecule, how does the EC50 [1] read?
A: The EC50 was 58 µM.

Q: And the EC50 [2]?
A: The EC50 was over 100 µM.

Q: And the MCC [3]?
A: The MCC was over 100 µM.

Q: And the MCC [4]?
A: The MCC was over 100 µM.

Q: What about the EC50 [5] of the same molecule?
A: The EC50 was over 100 µM.

Q: What about the Ratio [23] of the same molecule?
A: Its Ratio is 3.

Q: And the EC50 [6]?
A: The EC50 was over 100 µM.

Q: What about the EC50 [7] of the same molecule?
A: Its EC50 is over 100 µM.

Q: And the EC50 [8]?
A: The EC50 was over 100 µM.

Q: What about the EC50 [9] of the same molecule?
A: Its EC50 is over 100 µM.

Q: And the EC50 [10]?
A: The EC50 was over 100 µM.

Q: And the EC50 [11]?
A: Its EC50 is over 20 µM.

Q: What about the EC50 [12] of the same molecule?
A: The EC50 was over 100 µM.

Q: What about the EC50 [14] of the same molecule?
A: The EC50 was over 100 µM.

Q: What about the EC50 [15] of the same molecule?
A: Its EC50 is over 100 µM.

Q: What about the MCC [16] of the same molecule?
A: The MCC was over 100 µM.

Q: What about the MCC [17] of the same molecule?
A: The MCC was over 100 µM.

Q: And the Ratio [24]?
A: The Ratio was 3.

Q: And the EC50 [18]?
A: The EC50 was over 20 µM.

Q: And the EC50 [19]?
A: Its EC50 is over 100 µM.

Q: What about the MCC [20] of the same molecule?
A: The MCC was over 100 µM.

Q: And the EC50 [21]?
A: Its EC50 is over 100 µM.

Q: What about the EC50 [22] of the same molecule?
A: Its EC50 is 20 µM.

Q: Which EC50 [1] does the source give for `NC(=O)c1ncn([C@@H]2O[C@H](CO)[C@@H](O)[C@H]2O)n1` [RIBAVIRIN] here?
A: The EC50 was 19 µM.

Q: And the MCC [3]?
A: The MCC was over 100 µM.

Q: And the EC50 [4]?
A: The EC50 was 87 µM.

Q: What about the EC50 [25] of the same molecule?
A: Its EC50 is 183 µM.

Q: What about the MCC [16] of the same molecule?
A: The MCC was over 100 µM.

Q: And the MCC [17]?
A: Its MCC is over 100 µM.

Q: What about the MCC [20] of the same molecule?
A: Its MCC is over 100 µM.

Q: Which results are given for `NC(=O)c1ncn([C@@H]2O[C@H](COP(=O)(N[C@@H](Cc3ccccc3)C(=O)OCc3ccccc3)Oc3cccc4ccccc34)[C@@H](O)[C@H]2O)n1` (stereo not given in full)?
A: EC50 [1]: > 20 µM; EC50 [2]: > 100 µM; MCC [3]: > 100 µM; EC50 [4]: > 70 µM; inhibition [26]: inactive; EC50 [5]: > 100 µM; inhibition [27]: inactive; EC50 [6]: > 100 µM; EC50 [7]: > 100 µM; EC50 [8]: > 100 µM; EC50 [9]: > 100 µM; inhibition [28]: inactive; EC50 [10]: > 100 µM; EC50 [11]: > 100 µM; EC50 [12]: > 100 µM; inhibition [29]: inactive; EC50 [13]: > 20 µM; EC50 [14]: > 100 µM; inhibition [30]: inactive; EC50 [15]: > 100 µM; MCC [16]: > 100 µM; MCC [17]: > 100 µM; EC50 [18]: > 100 µM; inhibition [31]: inactive; EC50 [19]: > 100 µM; MCC [20]: > 100 µM; EC50 [21]: > 100 µM; EC50 [22]: 100 µM

— ChEMBL document CHEMBL1156333 (Bioorg Med Chem, 2010)
